Assay results published in PMC9926436 (Doklady. Biochemistry and Biophysics, 2023).
pEC50: −log10 of the molar value.

Legend:
[1] = tested on: human cytomegalovirus (HCMV), strain Davis; format: cell-based; settings: Human betaherpesvirus 5, HEL, read-out: Antiviral activity, EC50, Davis
How it was run: (§1)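 HEL (human embryonic lung) cell cultures infected with HCMV strain AD-169 or Davis. Antiviral activity scored as inhibition of virus-induced cytopathic effect or of plaque formation.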

[2] = Cytostatic activity, cell growth; format: cell-based; settings: human, human embryonic lung (HEL) cells
How it was run: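 Cytostatic assay in HEL cells. Value is the cytotoxic concentration needed to reduce cell growth by 50%.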

[3] = tested on: HCMV (strains AD-169 and Davis); test: Anti-HCMV activity in HEL cells, text statements not split by strain; format: cell-based, human cytomegalovirus; settings: qualitative statement
How it was run: as §1

Row | SMILES | pEC50 [1] | CC50 [2] [µM] | Anti-HCMV activity in words [3]
1 | Nc1ccn(C[C@@H](CO)OCP(=O)(O)O)c(=O)n1 [Cidofovir, cidofovir] | 5.83 | > 300 | 
2 | O=c1c2ccccc2n(CCCCCOc2ccc(Br)cc2)c(=O)n1Cc1cccc2ccccc12 [Compound 24, 1-[5-(4-bromophenoxy)pentyl]-3-(naphthalen-1-ylmethyl)quinazolin-2,4(1H,3H)-dione] | < 4.00 |  | inactive
3 | O=c1ccn(Cc2cccc3ccccc23)c(=O)n1CCCCCOc1ccc(Br)cc1 [Compound 27, 3-[5-(4-Bromophenoxy)pentyl]-1-(naphthalen-1-ylmethyl)uracil] | 4.35 |  | more than one order of magnitude less active
4 | Nc1nc(O)c2ncn(COC(CO)CO)c2n1 [Ganciclovir, ganciclovir] | 5.04 | > 350 | 
